In ChEMBL document CHEMBL4513216, “Probing the Open Global Health Chemical Diversity Library for Multistage-Active Starting Points for Next-Generation Antimalarials” (ACS Infect Dis, 2020):

Test: Toxicity liver stage against HepG2, at 10uM
Type: cell-based
Design: test concentration 10 uM, cell line HepG2-A16-CD81EGFP
Conditions: human, HepG2-A16-CD81EGFP cells; read-out: INHIBITION
How it was run: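 Uninfected HepG2-A16-CD81EGFP cells, 3 × 10^3 per well, 1536-well, plated on prespotted compound at 10 μM final, parasite-free screening media added to match infected plates; puromycin 10 μM positive, DMSO 0.5% negative; run in parallel with 48 h PbLuc assay at 37 °C, 5% CO2; viability by CellTiter-Glo luminescence, normalized to controls.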

Compound	cytotoxicity at 10 µM [%]
Cc1cc(CC(=O)N2CCN(CC3CC3)[C@@H]3CS(=O)(=O)C[C@@H]32)ccc1F	5.17
CCS(=O)(=O)N1C[C@@H](O)[C@H](N2CCc3ccccc3C2)C1	-3.63
COc1ccc(CNC(C)c2ccc(Cl)c(Cl)c2)c(OC)c1OC (stereo unspecified)	14.2
c1cnnc(N2CCCC(NCc3cccc4c3OCCCO4)C2)c1 (stereo unspecified)	-19.8
c1cnc(N2CCO[C@H]3[C@H](OCCN4CCCC4)CC[C@@H]32)nc1	-11.8
COc1ccccc1OCC(=O)NS(=O)(=O)c1ccccc1Br	-9.8
Cc1cnc(NC(=O)c2cccc(CN(C)Cc3ncccc3C)c2)s1	14.2
Cc1cn2nc(N3CCCC3Cn3cccn3)sc2n1 (stereo unspecified)	-18.1
CC(C)N1CCC(c2nnc(CN3CCCC3)n2C2CC2)CC1	-4.57
COCCCNc1nc(CNC(C)=O)cc(-c2ccco2)n1	-5.52
CSCC(=O)N(C)Cc1cnn(-c2ccc(F)cc2)c1	-13.4
c1ccc(NCc2cnc3n2CCN(CC2CCOC2)CC3)nc1 (stereo unspecified)	-76.5
CCN1CCC2(CC1)OCCN2C(=O)c1ccc(OC)c(Cl)c1	9.55
CC(C)OCCCNC(=O)c1cccnc1N1CCOCC1	10.5
CN(Cc1nnc2n1CCC2)C(=O)NCCc1ccc2c(c1)OCO2	-4.77
N#Cc1ccc(OCC(O)CN2CCN(c3nccs3)CC2)cc1 (stereo unspecified)	2.06
Cc1ccc2ncccc2c1CN1CC[C@H](N(C)C)[C@H](CCC(=O)O)C1	-148
CCCC1CCCN(C(=O)Nc2cccnc2OC)CC1 (stereo unspecified)	4.52
CCCNC(=O)c1cccc2ncccc12	-50.3
CCOCCn1c(=O)n(Cc2ccccc2F)c2cc(C(=O)O)cnc21	-6.46
CC(O)CN1CCN(C(=O)CN(C)c2ccc(C#N)cn2)CC1 (stereo unspecified)	-0.785
Cc1ccc(C2NC(=O)c3cc(C(C)C)sc3N2)cc1 (stereo unspecified)	7.96
CC(C)NC(=O)Cn1cc(-c2ccccc2)ncc1=O	-9.87

Compound	cytotoxicity at 10 µM [%]
O=S1(=O)CCC(N2CCN(c3cc(C(F)(F)F)ccn3)CC2)C1 (stereo unspecified)	-3.97
CCCNC(=O)c1cc2c(s1)CCN2C(=O)CN(C)C	2.03
OC1(CN2CCCC2)COCCN(c2nnc(-c3ccccc3)s2)C1 (stereo unspecified)	-10.1
CN1CCC2(Cc3ccccc3CN(C(=O)CCN)C2)C1 (stereo unspecified)	0.17
COC(=O)C(CNC(=O)Nc1cn[nH]c1)Cc1cccc(C)c1 (stereo unspecified)	1.37
CCN1CCc2[nH]cnc2C12CCN(c1ncc(C(=O)O)cc1Cl)CC2	1.46
COCc1nc(C(=O)NS(=O)(=O)c2ccc(F)c(F)c2)cs1	7.97
N#Cc1ccccc1N1CCCN(C(=O)CCc2ccsc2)CC1	-8.25
CC1c2cccn2CCN1C(=O)CCCc1nc(-c2ccco2)no1 (stereo unspecified)	7.16
CCn1cc(CNc2ccc(F)c(F)c2)cn1	-0.0638
O=C1CC(c2ccncc2)c2c(sc3c2CCCC3)N1 (stereo unspecified)	5.57
Cc1noc(C)c1-c1nc(C2CCCN(C(=O)CN)C2)ccc1CO (stereo unspecified)	-3.11
CCC[C@@H]1CN(Cc2ccccc2OC(F)(F)F)C[C@H]1NC(C)=O	5.5
Cc1cccc(NC(=O)N2CCC3(CCC(C(=O)N(C)C)O3)CC2)c1 (stereo unspecified)	-107
Cc1noc(-c2ccnc(Oc3ccc(CN4CCCC4)cc3C)c2)n1	51.4
COc1cccc(OC)c1-c1c[nH]c(C)n1	-1.57
Nc1cc2c(nn1)CCN(C(=O)c1cccc3c1OCCO3)C2	-8.72
N#Cc1ccccc1N1CCN(C(=O)NCCN2CCOCC2)CC1	1.08
CCN1CCC(CC(=O)NCc2cc(C)nn2C)CC1	-14.5
COc1c(C2CCCN2C(=O)c2cnccn2)c(C)nn1C (stereo unspecified)	0.501
CS(=O)(=O)N1CCC(C(=O)N2CCC3(CC2)OCCCO3)CC1	1.91
CCC1=N[C@@]2(CC[C@@H]3CN(Cc4ccc(C)cc4)C[C@@H]32)C(=O)N1C	-95
CC(=O)N1CCCN(C(=O)c2cnn(C(C)(C)C)c2C)CC1	2.89

Compound	cytotoxicity at 10 µM [%]
CC(NCCCC#N)c1ccc(-c2ccncc2)cc1 (stereo unspecified)	-1.93
CN(Cc1ccccn1)C(=O)c1nc(S(C)(=O)=O)n2ccccc12	-8.01
O=C(NCC1CC1)[C@H]1C[C@H]2CN(C(=O)NCc3ccccc3)C[C@@H]1O2	4.97
CCCN1CCN(C(=O)c2cccnc2)CC1	-48.5
CCc1ccc(CNC(=O)NCc2nnc3n2CCC3)s1	2.12
Cn1ccnc1SCc1nc(C(C)(C)NC(=O)OC(C)(C)C)no1	-0.679
Cc1cc(CN2CCOC(CNc3cccnn3)C2)no1 (stereo unspecified)	-18.4
CC(C)Oc1ccc2c(NC(=O)CN(C)C)nn(CC(F)(F)F)c2c1	1.6
Cc1cc(S(=O)(=O)NC(=O)CCc2cccnc2)c(C)s1	8.28
CCNc1ncc(C(=O)NCc2csc(C)n2)cn1	12.5
Cc1ccc(CN(CCCn2ccnc2)Cc2c[nH]nc2C(C)(C)C)s1	-3.91
CS(=O)(=O)N1C[C@@H](NC(=O)c2ccno2)[C@@H]2OCCC[C@@H]21	-108
CC(C)C(C)N(C)C(=O)COc1ccccc1C#N (stereo unspecified)	-3.28
Cn1nc(-c2ccccc2)c(Br)c1C(=O)O	-48.3
CN(C)CCN1CCN(C)C2(CCN(c3nccs3)CC2)C1=O	-1.92
CC(C)(C)C(=O)N1CCCC(c2ncncc2-c2ccncc2)C1 (stereo unspecified)	4.03
CCCS(=O)(=O)N1Cc2nccn2CC(CN2CCCC2)C1 (stereo unspecified)	-131
CCc1ccc(S(=O)(=O)Nc2ccc(F)cc2C(=O)O)s1	3.69
O=C(CCc1ccsc1)NC1CCN(c2cccc(F)c2)CC1	-3.89
CSc1cc2c(cc1NC(=O)NCC(C)(C)C(N)=O)OCCO2	-10.9
c1ccc2oc(C3CCN(Cc4ncon4)CC3)nc2c1	2.56
CCc1cc(N(C)Cc2ccncn2)n2nc(C)c(C)c2n1	4.34
Nc1nccc(-c2c[nH]nc2C2CCCCC2)n1	36.5

Compound	cytotoxicity at 10 µM [%]
COCCN1CCC(CNC(=O)CCc2cc(F)ccc2F)C1 (stereo unspecified)	-4.05
CSCC(CCO)Nc1nc(C(F)F)nc2ccccc12 (stereo unspecified)	-5.52
COCC(=O)N1CCCC(C(=O)N(C)CCn2ccnc2C)C1 (stereo unspecified)	0.707
CC(C)CNC(=O)C(C)N1CCN(C2CCN(C(C)C)CC2)CC1 (stereo unspecified)	-7.09
Cc1cc(CN(C)C(=O)c2ccc(OCC(F)(F)F)nc2)no1	-6.19
CCn1cc(CN(C)S(=O)(=O)c2cnn(CC)c2C)c(C)n1	3.13
Cc1ccc(CN2CCN(c3nc4c(s3)c(C)nn4C)C(C)C2=O)cc1 (stereo unspecified)	76.5
CNc1cnc(CC2COCCN(Cc3cccc(C)n3)C2)cn1 (stereo unspecified)	8
CN(C)c1cccc(C(=O)N2CCCC2c2ncc3c(n2)CCNC3)c1 (stereo unspecified)	-9.97
O=C1NC[C@@]2(C(=O)O)CN(Cc3cccc(CN4CCOCC4)c3)C[C@@H]12	-7.98
Cn1cc(CN2CCCC3(CCN(C(=O)c4cnccn4)C3)C2)cn1 (stereo unspecified)	-69.6
O=C(NCCO)NC(c1ccccc1)c1ccc2c(c1)CCCO2 (stereo unspecified)	2.73
Cc1cnn(CCNCC(O)c2cccc(Br)c2)c1 (stereo unspecified)	1.66
CC(C)Oc1ncccc1CNC(=O)c1cc[nH]n1	-9.12
Cc1cc(-c2ccc(C(=O)O)cc2)nc(C2CCCN(C(C)C)C2)n1 (stereo unspecified)	5.61
CCC(NC(=O)c1ccoc1)c1ccccc1OCC(=O)N1CCCC1 (stereo unspecified)	-4.31
CN1CCN([C@H]2CCN(C(=O)c3cc(Cl)cn3C)C[C@H]2CCCO)CC1	0.174
CS(=O)(=O)NC[C@]12COC[C@H]1CN(C(=O)c1ncccn1)C2	4.9
COCCO[C@@H]1CCN(Cc2csc(C)n2)[C@H]1Cc1ccccc1	5.98
C[C@@H]1CN(CCOc2ccc(F)cc2)CC[C@@]1(O)C1CCOCC1	-7.19
CCCNC(=O)NC(=O)CNc1c(F)cccc1N1CCCC1	0.266
COc1cc(C)nc(N2CCN(C(=O)CCc3ccco3)CC2)n1	7.92
O=c1c(S(=O)(=O)N2CCCC2)cccn1Cc1ccc(F)cc1Cl	12

Compound	cytotoxicity at 10 µM [%]
CCc1nc(C2CCCN2Cc2cc(C)nc3ccccc23)no1 (stereo unspecified)	86
Cc1ccc(NC2(C(=O)NCc3c(C)n[nH]c3C)CCCC2)cc1	3.73
Cn1cc(CCCN2CCN(C(=O)c3cccc(O)c3)CC2)cn1	-46.1
Cc1cc(CCC(=O)N2CCC(O)CC2)ccc1Br	-4.3
CCN1CCCN(c2ccc(-n3ccc(C)n3)nn2)CC1	-0.553
c1cnnc(N2CCCC(NCc3ccc(-n4cncn4)cc3)C2)c1 (stereo unspecified)	-3.14
Cn1cc(N2CC3(CCN(S(=O)(=O)C4CC4)C3)CC2=O)cn1 (stereo unspecified)	-9.82
CN1CCCC2(CCN(C(=O)Cc3cc4c(cc3Cl)OCCO4)C2)C1=O (stereo unspecified)	10.1
CCCS(=O)(=O)N1CCN(c2cc(-n3cnc(C)c3C)nc(C)n2)CC1	-8.51
Cc1ccc(Cn2ccc(NS(C)(=O)=O)n2)cc1	-12.2
C[C@@H](N)C(=O)N1CC2(CCNCC2)c2cc(Cl)ccc21	-2.42
Cn1cc2c(n1)C(COCC1CC1)CN(Cc1ccsc1)C2 (stereo unspecified)	-76.1
O=C1CCC2(CCCN(Cc3nccs3)C2)N1CC1CC1 (stereo unspecified)	-68.4
CNC(=O)CN1CCC(CN(C)CCSc2ccccc2)CC1	-0.488
O=C1CCC2(CCN(Cc3cscn3)CC2)CN1CC1CCCO1 (stereo unspecified)	-5.5
Cc1ccc(CN2C[C@@H]3CCCO[C@@H]3[C@H](N(C)Cc3ccco3)C2)s1	3.88
O=C(c1ccnnc1)N1CCO[C@H]2[C@H](Oc3cccnc3)CC[C@@H]21	8.39
NS(=O)(=O)CCCNC(=O)c1cnc(-c2ccsc2)s1	-9.59
CC(=O)N1CCCC(c2ccc3sc(N)nc3n2)C1 (stereo unspecified)	0.248
